This is an account of results in ChEMBL document CHEMBL1833936, “7-azaindenoisoquinolines as topoisomerase I inhibitors and potential anticancer agents” (J Med Chem, 2011).

Structures are written as SMILES. ≈ marks a conversion by molar mass, not a printed value. Calls of active or inactive are those of the source. The rule behind the calls is not given here. A value given as a limit tells only on which side of the number the result lay.

In one data set the test system is OVCAR-3. Put plainly: Cytotoxicity against human OVCAR3 cells after 48 hrs by SRB assay. It is filed as functional. The note with it: OVCAR-3, 48 h. A digest of the protocol: (§1)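 NCI 60-cell-line screen. Cells incubated 48 h with five 10-fold dilutions starting at 100 μM, then stained with sulforhodamine B. Optical density relative to control plotted against log concentration.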

Another data set deals with SF-539. Put plainly: Cytotoxicity against human SF539 cells after 48 hrs by SRB assay. The format is functional. The following applies: SF-539, 48 h. A digest of the protocol:
as §1
On the technique in general: In SRB staining, fixed cells bind dye roughly in proportion to their protein.

A further data set relates to SN12C. Kind of data set: Cytotoxicity against human SN12C cells after 48 hrs by SRB assay. The format is functional. A digest of the protocol:
as §1

For another data set, the system named is HCT-116. Kind of data set: Cytotoxicity against human HCT116 cells after 48 hrs by SRB assay. It is filed as functional. The following applies: HCT-116, 48 h. A digest of the protocol:
as §1

A further data set relates to HOP-62. Put plainly: Cytotoxicity against human HOP62 cells after 48 hrs by SRB assay. It is filed as functional. The note with it: HOP-62, 48 h. The essentials:
as §1

Data set [1] in a line: Aqueous solubility at pH 7.5 after 24 hrs by HPLC. The format is physicochemical. The essentials: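 Solid sample (4–10 mg) shaken in 1 M Tris buffer pH 7.5 for 24 h at 25 °C, then centrifuged and supernatant filtered. Supernatant analysed by reverse-phase C18 HPLC eluting methanol (1% TFA)/water 90:10. Concentration from one-point calibration against buffer solutions of known concentration.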

Another data set relates to MCF7. Kind of data set: Cytotoxicity against human MCF7 cells after 48 hrs by SRB assay. It is filed as functional. The following applies: MCF7, 48 h. The essentials: as §1
Data set [2] addresses T1, DNA topoisomerase 1 (Homo sapiens) (UniProt P11387).
T1 sequence (whole entry): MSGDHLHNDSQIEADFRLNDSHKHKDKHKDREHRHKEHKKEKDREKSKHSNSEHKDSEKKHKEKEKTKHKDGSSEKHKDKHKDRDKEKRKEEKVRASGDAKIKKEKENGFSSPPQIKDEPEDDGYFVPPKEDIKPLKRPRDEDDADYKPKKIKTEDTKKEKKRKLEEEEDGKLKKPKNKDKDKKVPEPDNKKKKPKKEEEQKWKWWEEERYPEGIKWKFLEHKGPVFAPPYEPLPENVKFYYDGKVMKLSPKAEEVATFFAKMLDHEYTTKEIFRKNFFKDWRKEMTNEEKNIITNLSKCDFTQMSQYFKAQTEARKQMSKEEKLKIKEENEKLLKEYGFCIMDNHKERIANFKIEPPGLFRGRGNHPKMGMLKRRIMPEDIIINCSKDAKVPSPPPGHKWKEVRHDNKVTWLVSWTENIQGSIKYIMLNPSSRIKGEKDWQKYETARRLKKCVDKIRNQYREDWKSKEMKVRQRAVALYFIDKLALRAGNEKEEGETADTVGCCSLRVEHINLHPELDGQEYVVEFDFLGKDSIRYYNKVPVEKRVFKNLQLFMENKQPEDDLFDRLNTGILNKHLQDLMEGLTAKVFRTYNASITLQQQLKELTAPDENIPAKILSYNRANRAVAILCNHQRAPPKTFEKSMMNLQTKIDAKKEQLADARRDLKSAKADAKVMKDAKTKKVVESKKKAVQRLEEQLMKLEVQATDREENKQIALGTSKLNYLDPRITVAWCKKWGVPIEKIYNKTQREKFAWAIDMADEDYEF
Kind of data set: Inhibition of human topoisomerase 1 assessed as inhibition of radiolabeled DNA fragment cleavage 0.1 to 100 uM after 20 mins by gel-based phosphoimaging relative to control. The essentials:
(§2)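 Human recombinant Top1 purified from baculovirus. About 2 nM 117-bp DNA substrate, 3′-end-labeled with [α-32P]-dGTP by Klenow fill-in. Stopped with 0.5% SDS and formamide loading dye; 20% denaturing PAGE, phosphoimager. Tested at 0.1, 1, 10 and 100 μM.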

The subject of a further data set is DU-145. Put plainly: Cytotoxicity against human DU145 cells after 48 hrs by SRB assay. The format is functional. The following applies: DU-145, 48 h. A digest of the protocol:
as §1

The subject of a further data set is UACC-62. Put plainly: Cytotoxicity against human UACC62 cells after 48 hrs by SRB assay. It is filed as functional. The note with it: UACC-62, 48 h. The essentials: as §1
For data set [3], the target named is T1, DNA topoisomerase 1 (Homo sapiens). Kind of data set: Inhibition of human topoisomerase 1-mediated DNA relaxation assessed as DNA intercalation at compound concentration above 3 uM after 30 mins by gel electrophoresis relative to control. The essentials: (§3)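 Two-step unwinding assay. SV40 DNA first fully relaxed with excess Top1 for 15 min at 37 °C without drug. Relaxed DNA then incubated 30 min at 37 °C with drug at 1, 3, 10, 30 or 100 μM. Control was a further 30 min incubation at 37 °C without drug. Products resolved on gel.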

Data set [4] has the same target. Put plainly: Inhibition of human topoisomerase 1-mediated DNA relaxation assessed as DNA intercalation at 100 uM after 30 mins by gel electrophoresis relative to control. The essentials: as §3
The target is the same in data set [5]. Kind of data set: Inhibition of human topoisomerase 1 assessed as inhibition of radiolabeled DNA fragment cleavage after 20 mins by gel-based phosphoimaging relative to control. A digest of the protocol: as §2
Data set [6] has the same target. Put plainly: Inhibition of human topoisomerase 1 assessed as inhibition of radiolabeled DNA fragment cleavage up to 100 uM after 20 mins by gel-based phosphoimaging relative to control. The essentials: as §2
For data set [7] the target is unchanged. Kind of data set: Inhibition of human topoisomerase 1-mediated DNA relaxation assessed as DNA intercalation at 1 to 100 uM after 30 mins by gel electrophoresis relative to control. A digest of the protocol:
as §3

For orientation: GI50 means the concentration giving 50% growth inhibition. Lower therefore signals greater sensitivity of the cells. As a reminder, the solubility is the dissolved amount per volume that the medium holds. Lower therefore signals a poorly soluble substance. For `CN(C)CCCn1c2c(c3ccccc3c1=O)C(=O)c1cccnc1-2`, the GI50 is 2570 nM with OVCAR-3; 1910 nM in the data set with SF-539; 810 nM in the data set with SN12C; 410 nM with HCT-116; 1510 nM in the data set on HOP-62; 250 nM in the data set on MCF7. Besides, the GI50 amounted to 1350 nM in the data set on DU-145 and 2690 nM in the data set with UACC-62. For the same molecule, the solubility at 24 h in [1] stood at 24 mM (≈ 8 mg/mL). In addition, the inhibition result in data set [2] was “Active”.

Consider `COc1cc2c3c(n(CCCN(C)C)c(=O)c2cc1OC)-c1ccccc1C3=O`, for which the GI50 in the data set on SF-539 is 6170 nM; with SN12C it was 11000 nM; in the data set on HOP-62, 11500 nM; in the data set on MCF7 it was 6170 nM. Further, the concentration in solution in data set [1] (solubility at 24 h) came to 60 mM (≈ 23.5 mg/mL). Moreover, the inhibition result in data set [2] was “Active”.

Take `O=C1c2cccnc2-c2c1c1ccccc1c(=O)n2CCCn1ccnc1`: the GI50 in the data set with OVCAR-3 is 8710 nM; with SF-539, 5130 nM; in the data set on SN12C, 3720 nM; in the data set with HCT-116, 1200 nM; with HOP-62, 7240 nM; with MCF7, 3390 nM. The GI50 in the data set with DU-145 was 2880 nM; with UACC-62, 35500 nM. The inhibition entry in data set [2] is “Active”.

Take `CN(C)CCCn1c2c(c3ccccc3c1=O)C(=O)c1ccccc1-2`: the GI50 with OVCAR-3 worked out at 1660 nM; with MCF7 it was 550 nM. The concentration in solution in data set [1] (solubility at 24 h) was 0.28 mM (≈ 0.0931 mg/mL). Further, the inhibition entry in [2] was “Active”.

As to `COc1cc2c3c(n(CCCNCCO)c(=O)c2cc1OC)-c1ncccc1C3=O`, the GI50 in the data set on OVCAR-3 worked out at 340 nM; with SF-539 it was 260 nM; in the data set with SN12C, 230 nM; in the data set on HCT-116, 150 nM; in the data set on HOP-62 it was 300 nM; with MCF7, 74 nM. Also, the GI50 is 320 nM in the data set with DU-145 and 120 nM in the data set with UACC-62. Besides, the inhibition result in data set [2] was “Active”.

As for `O=C1c2cccnc2-c2c1c1ccccc1c(=O)n2CCCNCCO`, the 50% growth inhibitory concentration (GI50) was found to be 1550 nM in the data set on OVCAR-3; 870 nM in the data set with SF-539; 760 nM with SN12C; 300 nM in the data set on HCT-116; 1410 nM in the data set on HOP-62; 480 nM with MCF7. The GI50 is 410 nM in the data set on DU-145 and 3090 nM in the data set with UACC-62. In addition, the inhibition result in [2] is “inactive”.

For `CN(C)CCCn1c2c(c3ccc([N+](=O)[O-])cc3c1=O)C(=O)c1cccnc1-2`, the GI50 in the data set on OVCAR-3 came to 2290 nM; in the data set on SF-539 it was 2690 nM; with SN12C, 1000 nM; in the data set on HCT-116, 440 nM; with HOP-62 it was 2350 nM; in the data set with MCF7, 360 nM. Further, the GI50 in the data set on DU-145 came to 930 nM; with UACC-62 it was 3310 nM. Moreover, the inhibition result in [2] is “Active”.

Take `COc1cc2c3c(n(CCCN(C)C)c(=O)c2cc1OC)-c1ncccc1C3=O`: the GI50 amounted to 3550 nM in the data set with OVCAR-3; 4070 nM in the data set on SF-539; 3160 nM in the data set with SN12C; 1580 nM in the data set with HCT-116; 3390 nM with HOP-62; 440 nM in the data set with MCF7. For the same molecule, the GI50 in the data set with DU-145 was determined as 1700 nM; with UACC-62, 13200 nM. In data set [1], the concentration in solution (solubility at 24 h) was 100 mM (≈ 39.3 mg/mL). The Activity entry in data set [3] was “Dose-dependent effect”. Also, the inhibition result in data set [2] was “Active”. Further, in [4], the outcome was Active.

In turn, `CC[C@@]1(O)C(=O)OCc2c1cc1n(c2=O)Cc2cc3ccccc3nc2-1` [CAMPTOTHECIN] had a GI50 in the data set on MCF7 of 13 nM.

On to `COc1cc2c3c(n(CCCn4ccnc4)c(=O)c2cc1OC)-c1ncccc1C3=O`, for which, in [5], the inhibition entry is “Dose-dependent effect”. For the same molecule, the inhibition result in data set [2] and in data set [6] was “Active” in each case.

With `COc1cc2c3c(n(CCCN4CCOCC4)c(=O)c2cc1OC)-c1ncccc1C3=O`, the GI50 with OVCAR-3 came to 370 nM; in the data set on SF-539, 290 nM; in the data set with SN12C, 520 nM; with HCT-116, 220 nM; with HOP-62 it was 300 nM; in the data set on MCF7 it was 52 nM. Besides, the GI50 in the data set on DU-145 came to 310 nM; in the data set with UACC-62, 95 nM. Besides, the inhibition result in [5] is “Dose-dependent effect”. For the same molecule, the inhibition result in data set [2] and in data set [6] was “Active” throughout. Besides, the result in [7] was inactive.

Regarding `COc1cc2c3c(n(CCCN)c(=O)c2cc1OC)-c1ncccc1C3=O`, the GI50 in the data set with OVCAR-3 stood at 1580 nM; in the data set with SF-539, 2190 nM; in the data set on SN12C it was 2880 nM; in the data set on HCT-116, 380 nM; in the data set with HOP-62 it was 3020 nM; with MCF7 it was 49000 nM. Besides, the figures for the GI50 with DU-145 and in the data set with UACC-62 were 1620 nM and 8130 nM, respectively. Moreover, the inhibition result in data set [2] is “Active”.

For `CN(C)CCCn1c2c(c3ccc([N+](=O)[O-])cc3c1=O)C(=O)c1ccccc1-2`, the GI50 in the data set with OVCAR-3 amounted to 32400 nM; in the data set with MCF7 it was 240 nM. In addition, in [2], the inhibition entry is “Active”.

With `O=C1c2cccnc2-c2c1c1ccccc1c(=O)n2CCCN1CCOCC1`, the GI50 with OVCAR-3 came to 28200 nM; with SF-539 it was 5620 nM; in the data set with SN12C, 5370 nM; in the data set with HCT-116, 1860 nM; with HOP-62, 35500 nM; with MCF7, 2750 nM. In addition, the figures for the GI50 in the data set with DU-145 and in the data set on UACC-62 were 3550 nM and > 100000 nM, respectively. Moreover, the inhibition result in data set [2] is “Active”.

For `O=C1c2cccnc2-c2c1c1ccc([N+](=O)[O-])cc1c(=O)n2CCCN1CCOCC1`, the inhibition entry in data set [2] is “Active”.

Take `COc1cc2c3c(n(C)c(=O)c2cc1OC)-c1cc2c(cc1C3=O)OCO2`: the GI50 in the data set with SF-539 was 1660 nM; in the data set with HCT-116 it was 11500 nM; with HOP-62, 8510 nM; in the data set with MCF7 it was 1910 nM; in the data set with DU-145, 4790 nM; in the data set on UACC-62, 560 nM. For the same molecule, the inhibition entry in data set [2] was “Active”.
